Measurements as given in ChEMBL document CHEMBL1125249, “Structure-affinity relationships of 12-sulfonyl derivatives of 5,8,8a,9,10,11,12,12a,13,13a-decahydro-6H-isoquino[2,1-g][1 ,6] naphthyridines at alpha-adrenoceptors” (J Med Chem, 1991).

Tests used:
[1] = target: T1, Adrenergic receptor alpha-2 (Rattus norvegicus, UniProt P22086+P19328+P22909); experiment: Binding affinity to alpha-2 adrenergic receptor determined by measurement of [3H]yohimbine displacement from rat cortical membrane
T1 sequence (P22086 whole entry): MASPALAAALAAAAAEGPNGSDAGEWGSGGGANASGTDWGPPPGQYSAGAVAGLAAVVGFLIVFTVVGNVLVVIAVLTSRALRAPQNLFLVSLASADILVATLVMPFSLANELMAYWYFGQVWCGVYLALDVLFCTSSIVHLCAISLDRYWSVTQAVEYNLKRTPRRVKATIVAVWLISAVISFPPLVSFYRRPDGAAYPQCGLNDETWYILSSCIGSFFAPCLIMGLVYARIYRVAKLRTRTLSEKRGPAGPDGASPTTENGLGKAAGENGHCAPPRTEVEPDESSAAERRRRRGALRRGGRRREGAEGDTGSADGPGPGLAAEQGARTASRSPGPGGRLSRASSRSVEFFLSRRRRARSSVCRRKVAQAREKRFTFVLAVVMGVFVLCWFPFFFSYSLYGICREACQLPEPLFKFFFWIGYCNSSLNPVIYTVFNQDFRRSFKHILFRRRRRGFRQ
T1 sequence (P19328 whole entry): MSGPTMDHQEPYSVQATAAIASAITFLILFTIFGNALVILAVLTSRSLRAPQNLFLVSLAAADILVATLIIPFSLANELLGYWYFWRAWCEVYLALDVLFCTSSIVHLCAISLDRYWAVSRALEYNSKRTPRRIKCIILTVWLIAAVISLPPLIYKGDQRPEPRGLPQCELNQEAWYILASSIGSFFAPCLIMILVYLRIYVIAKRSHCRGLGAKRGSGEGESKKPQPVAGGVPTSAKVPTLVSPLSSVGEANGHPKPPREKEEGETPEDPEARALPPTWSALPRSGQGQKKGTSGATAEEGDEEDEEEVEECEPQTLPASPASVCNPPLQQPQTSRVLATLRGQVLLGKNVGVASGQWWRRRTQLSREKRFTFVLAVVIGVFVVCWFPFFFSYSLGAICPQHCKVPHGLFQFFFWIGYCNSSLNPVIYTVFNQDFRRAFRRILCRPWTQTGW
T1 sequence (P22909 whole entry): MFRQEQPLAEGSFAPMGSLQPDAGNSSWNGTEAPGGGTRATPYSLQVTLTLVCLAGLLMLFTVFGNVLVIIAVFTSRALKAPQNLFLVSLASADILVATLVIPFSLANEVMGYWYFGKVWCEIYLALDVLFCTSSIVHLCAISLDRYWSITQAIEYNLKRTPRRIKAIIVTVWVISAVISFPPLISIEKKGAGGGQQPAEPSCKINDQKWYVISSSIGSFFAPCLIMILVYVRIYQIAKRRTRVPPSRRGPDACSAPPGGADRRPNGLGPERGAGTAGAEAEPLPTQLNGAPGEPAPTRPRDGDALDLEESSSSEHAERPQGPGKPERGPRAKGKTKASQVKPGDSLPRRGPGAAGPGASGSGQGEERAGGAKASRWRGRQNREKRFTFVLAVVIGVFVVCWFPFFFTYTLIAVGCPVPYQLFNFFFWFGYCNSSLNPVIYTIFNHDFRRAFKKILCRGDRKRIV

[2] = target: T2, Adrenergic receptor alpha-1 (Rattus norvegicus, UniProt P15823+P23944+P43140); experiment: Binding affinity to alpha-1 adrenergic receptor determined by measurement of [3H]prazosin displacement from rat cortical membrane
T2 sequence (P15823 whole entry): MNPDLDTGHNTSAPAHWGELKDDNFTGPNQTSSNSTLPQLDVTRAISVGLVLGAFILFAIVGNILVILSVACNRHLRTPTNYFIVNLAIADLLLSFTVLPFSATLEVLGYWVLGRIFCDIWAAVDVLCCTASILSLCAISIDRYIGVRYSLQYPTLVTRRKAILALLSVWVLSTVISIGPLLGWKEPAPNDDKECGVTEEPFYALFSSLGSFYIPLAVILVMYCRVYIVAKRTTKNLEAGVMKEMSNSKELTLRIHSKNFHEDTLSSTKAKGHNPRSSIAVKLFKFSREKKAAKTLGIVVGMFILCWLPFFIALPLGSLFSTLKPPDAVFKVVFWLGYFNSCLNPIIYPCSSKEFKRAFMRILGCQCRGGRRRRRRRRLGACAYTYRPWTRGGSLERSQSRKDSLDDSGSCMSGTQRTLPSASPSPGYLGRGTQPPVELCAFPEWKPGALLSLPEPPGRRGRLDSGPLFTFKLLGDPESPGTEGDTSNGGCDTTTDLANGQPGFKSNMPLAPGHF
T2 sequence (P23944 whole entry): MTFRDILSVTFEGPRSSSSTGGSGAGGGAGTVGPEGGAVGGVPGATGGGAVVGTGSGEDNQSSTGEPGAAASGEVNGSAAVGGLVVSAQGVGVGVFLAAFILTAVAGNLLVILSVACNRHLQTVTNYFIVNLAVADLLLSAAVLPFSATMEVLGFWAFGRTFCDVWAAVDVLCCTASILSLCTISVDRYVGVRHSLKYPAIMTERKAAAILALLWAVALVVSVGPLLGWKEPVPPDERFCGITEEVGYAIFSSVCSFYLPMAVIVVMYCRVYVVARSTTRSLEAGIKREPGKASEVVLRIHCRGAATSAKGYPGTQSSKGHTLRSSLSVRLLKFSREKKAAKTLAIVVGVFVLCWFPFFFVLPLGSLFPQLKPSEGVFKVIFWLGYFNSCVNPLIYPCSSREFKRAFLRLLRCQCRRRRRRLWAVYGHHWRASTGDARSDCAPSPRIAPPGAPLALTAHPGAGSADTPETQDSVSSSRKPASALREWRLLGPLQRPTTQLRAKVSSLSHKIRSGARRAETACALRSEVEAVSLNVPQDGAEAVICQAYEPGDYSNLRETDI
T2 sequence (P43140 whole entry): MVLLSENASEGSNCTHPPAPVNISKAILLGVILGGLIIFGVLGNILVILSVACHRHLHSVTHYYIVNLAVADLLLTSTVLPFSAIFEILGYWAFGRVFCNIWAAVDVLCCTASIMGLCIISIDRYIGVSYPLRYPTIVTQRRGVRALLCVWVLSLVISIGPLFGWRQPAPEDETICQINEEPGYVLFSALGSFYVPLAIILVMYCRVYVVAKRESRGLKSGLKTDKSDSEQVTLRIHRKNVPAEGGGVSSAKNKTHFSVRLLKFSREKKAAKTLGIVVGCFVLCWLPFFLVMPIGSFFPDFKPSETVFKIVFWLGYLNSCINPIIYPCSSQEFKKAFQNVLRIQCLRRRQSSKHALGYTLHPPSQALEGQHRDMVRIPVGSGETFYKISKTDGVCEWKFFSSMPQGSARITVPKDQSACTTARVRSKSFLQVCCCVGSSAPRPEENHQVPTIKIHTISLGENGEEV
Outline: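 Male Sprague-Dawley rat (150-200 g) cerebral cortex membranes, washed in 50 mM Tris-HCl/0.5 mM EDTA pH 7.4. 250 µg membrane protein incubated with 0.5 nM [3H]prazosin for 30 min at 25 °C in a 0.5 mL volume. Nonspecific binding defined by 10 µM phentolamine. IC50 estimated graphically; Ki calculated by Cheng-Prusoff.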

[3] = target: T3, Adrenergic receptor alpha-2 (Rattus norvegicus) (UniProt P22086+P19328+P22909)
[4] = target: T3, Adrenergic receptor alpha-2 (Rattus norvegicus); remark: listed apart in the source
Cavia porcellus = organism: Cavia porcellus; experiment: In vitro reversal of inhibitory effect of UK - 14304 on the contractile response of guinea pig ileum to field stimulation.; format: functional, organism-based; details: read-out: pA2 (converted)
Outline: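 Ileum from female Dunkin-Hartley guinea pigs (250-300 g) held in Tyrode solution at 37 °C, gassed with O2, under 1 g tension. Field stimulation at 0.1 Hz (1-ms pulses, supramaximal voltage), with isometric contractions recorded. Cumulative UK-14304 curves were run, the second taken as control. Antagonist was then applied for 40 min before repeat agonist curves.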

Row | SMILES | Log Ki [1] | Log Ki [2] | ID50 [3] [mg/kg] | ID50 [4] [mg/kg] | Kb (Cavia porcellus) [nM]
1 | COCCS(=O)(=O)N1CCC[C@@H]2CN3CCc4cc(OC)ccc4[C@@H]3C[C@@H]21 | -9.22 | -5.03 | 0.09 | 0.3 | 
2 | COC(=O)[C@@H]1[C@H]2C[C@H]3c4[nH]c5ccccc5c4CCN3C[C@@H]2CC[C@@H]1O |  |  | 0.185 | 2.8 | 
3 | COc1ccc2c(c1)CCN1C[C@H]3CCCN(S(=O)(=O)CC(C)C)[C@H]3C[C@@H]21 | -8.77 | -5.41 | 0.022 | 0.41 | 
4 | O=S(=O)(c1ccccc1)N1CCC[C@@H]2CN3CCc4ccccc4[C@@H]3C[C@@H]21 | -8.81 | -5.31 | 0.053 | > 10 | 
5 | COCCS(=O)(=O)N1CCC[C@@H]2CN3CCc4ccccc4[C@@H]3C[C@@H]21 | -8.63 | -5.13 | 0.062 | 0.24 | 
6 | CS(=O)(=O)N1CCC[C@@H]2CN3CCc4ccccc4[C@@H]3C[C@@H]21 | -8.77 | -5.26 | 0.0125 | 1.2 | 
7 | O=S(=O)(CCO)N1CCC[C@@H]2CN3CCc4ccccc4[C@@H]3C[C@@H]21 | -8.16 | -4.89 | 0.046 | 1.34 | 
8 | CS(=O)(=O)N1CCC[C@H]2CN3CCc4c([nH]c5ccccc45)[C@@H]3C[C@H]21 | -6.26 | -5.15 |  |  | 
9 | COc1ccc2c(c1OC)CCN1C[C@H]3CCCN(S(C)(=O)=O)[C@H]3C[C@@H]21 | -7.94 | -4.42 |  |  | 
10 | O=S(=O)(c1ccc(F)cc1)N1CCC[C@@H]2CN3CCc4ccccc4[C@@H]3C[C@@H]21 | -8.69 | -5.38 |  |  | 
11 | COc1ccc2c(c1)CCN1C[C@H]3CCCN(S(=O)(=O)Cc4ccccc4)[C@@H]3C[C@@H]21 | -8.82 | -5.13 |  |  | 
12 | COc1ccc2c(c1)CCN1C[C@H]3CCCN(S(C)(=O)=O)[C@@H]3C[C@@H]21 |  |  | 0.0065 | 0.095 | 0.2
13 | CCCCS(=O)(=O)N1CCC[C@H]2CN3CCc4ccccc4[C@@H]3C[C@@H]21 | -7.42 | -5.3 |  |  | 
14 | CS(=O)(=O)N1CCC[C@@H]2CN3CCc4cc5c(cc4[C@@H]3C[C@@H]21)OCCO5 | -8.8 | -5.02 | 0.13 | 1.4 | 
15 | O=S(=O)(c1ccc(Cl)cc1)N1CCC[C@@H]2CN3CCc4ccccc4[C@@H]3C[C@@H]21 | -8.3 | -5.19 |  |  | 
16 | CC(C)CS(=O)(=O)N1CCC[C@@H]2CN3CCc4cc5c(cc4[C@@H]3C[C@@H]21)OCO5 | -8.17 | -5.04 | 0.062 | 0.44 | 
17 | CN1C[C@H]2CCCN(S(C)(=O)=O)[C@H]2C[C@H]1c1ccc2c(c1)OCO2 | -5.38 | -4.82 |  |  | 
18 | c1ccc2c(c1)OCC(C1=NCCN1)O2 (centres undefined) [IDAZOXAN] |  |  | 0.017 | 1.2 | 3.98
19 | COc1cccc2c1[C@@H]1C[C@H]3[C@H](CCCN3S(C)(=O)=O)CN1CC2 | -8.65 | -5.48 |  |  | 
20 | CS(=O)(=O)N1CCC[C@H]2[C@H]3c4cc5c(cc4CCN3CC[C@@H]21)OCO5 | -6.4 | -5.06 |  |  | 
21 | COc1cc2c(cc1OC)[C@@H]1C[C@H]3[C@H](CCCN3S(C)(=O)=O)CN1CC2 | -8.01 | -4.46 | 0.38 | 1.6 | 
22 | COc1ccc(OC)c2c1CCN1C[C@H]3CCCN(S(C)(=O)=O)[C@H]3C[C@@H]21 | -7.37 | -5.63 |  |  | 
